Test results from ChEMBL document CHEMBL1153760, “Identification and structure-activity relationships of chromene-derived selective estrogen receptor modulators for treatment of postmenopausal symptoms” (J Med Chem, 2009).
Calls of active or inactive are those of the source. No cut-off for these calls is given here.

Key:
Estrogen receptor beta = Estrogen receptor beta (Homo sapiens, UniProt Q92731); test: Inhibition of fluormone ES2 binding to estrogen receptor beta after 1 hr by fluorescence polarization assay
Estrogen receptor beta, sequence (Q92731 whole entry): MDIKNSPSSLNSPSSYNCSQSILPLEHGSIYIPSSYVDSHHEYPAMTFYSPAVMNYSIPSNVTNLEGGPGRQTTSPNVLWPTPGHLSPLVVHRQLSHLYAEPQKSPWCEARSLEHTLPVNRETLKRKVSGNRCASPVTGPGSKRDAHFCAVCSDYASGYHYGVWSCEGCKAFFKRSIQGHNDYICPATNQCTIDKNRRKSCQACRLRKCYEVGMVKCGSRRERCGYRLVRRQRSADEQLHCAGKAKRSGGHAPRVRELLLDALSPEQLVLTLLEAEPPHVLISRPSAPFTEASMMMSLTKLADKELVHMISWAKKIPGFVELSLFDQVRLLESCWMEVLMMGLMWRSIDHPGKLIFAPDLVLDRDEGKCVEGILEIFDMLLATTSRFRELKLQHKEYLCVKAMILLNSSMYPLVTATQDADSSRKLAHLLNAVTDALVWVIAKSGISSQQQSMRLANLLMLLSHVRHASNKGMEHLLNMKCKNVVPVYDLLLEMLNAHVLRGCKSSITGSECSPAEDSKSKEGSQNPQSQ

Rattus norvegicus [1] = species on record: Rattus norvegicus; test: animal or person; format: functional; details: Uterus, 72 h, route oral
Rattus norvegicus [2] = test: Uterotropic activity in rat assessed as stimulation of estrone-induced uterine weight at 1 mg/kg, po QD after 3 days; format: functional; details: Uterus, 72 h
Estrogen receptor [3] = molecular target: T1, Estrogen receptor (Homo sapiens, UniProt P03372); test: Antagonist activity at estrogen receptor in human Ishikawa cells assessed as 17-beta-estradiol-induced alkaline phosphatase activity after 3 days by chemiluminescence assay; format: functional, cell-based
T1 sequence (P03372 whole entry): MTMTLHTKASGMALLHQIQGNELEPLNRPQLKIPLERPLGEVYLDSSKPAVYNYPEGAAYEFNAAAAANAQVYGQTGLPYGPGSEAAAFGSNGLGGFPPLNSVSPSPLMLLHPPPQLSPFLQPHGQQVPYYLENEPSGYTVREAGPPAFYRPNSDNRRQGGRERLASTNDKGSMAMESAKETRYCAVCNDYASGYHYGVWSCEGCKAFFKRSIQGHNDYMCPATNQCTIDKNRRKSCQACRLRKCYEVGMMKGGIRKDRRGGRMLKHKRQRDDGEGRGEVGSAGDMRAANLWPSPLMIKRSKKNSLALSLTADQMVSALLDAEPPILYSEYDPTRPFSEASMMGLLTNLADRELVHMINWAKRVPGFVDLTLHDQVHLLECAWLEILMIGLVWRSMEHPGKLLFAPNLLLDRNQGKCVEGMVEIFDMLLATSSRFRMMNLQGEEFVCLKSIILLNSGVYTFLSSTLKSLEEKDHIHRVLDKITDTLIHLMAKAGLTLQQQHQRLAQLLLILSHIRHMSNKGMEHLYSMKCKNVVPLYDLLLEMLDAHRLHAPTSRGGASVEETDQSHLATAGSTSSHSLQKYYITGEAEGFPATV

Estrogen receptor [4] = molecular target: T1, Estrogen receptor; test: Displacement of radiolabeled estrogen from estrogen receptor alpha by scintillation counting
[5] = Tmax in rat at 10 mg/kg, po administered as single dose by LC-MS/MS analysis; format: ADME, organism-based; design: dose 10 mg/kg, route oral; details: in vivo
Method in brief: (§1)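 Single-dose rat pharmacokinetics. IV dosing at 1-3 mg/kg as a solution in 10% β-cyclodextrin; oral gavage at 10 mg/kg as a uniform suspension in 0.5% methylcellulose. Blood (0.5 mL) collected into heparinized tubes by orbital sinus puncture after dosing. Plasma extracted into acetonitrile with an internal standard and analysed by LC-MS-MS against standards to obtain PK parameters.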

[6] = AUC in rat at 10 mg/kg, po administered as single dose by LC-MS/MS analysis; format: ADME, organism-based; design: dose 10 mg/kg, route oral; details: plasma; method in brief: as §1
[7] = Oral bioavailability in rat at 10 mg/kg administered as single dose by LC-MS/MS analysis; format: ADME, organism-based; details: in vivo; method in brief: as §1
[8] = Cmax in rats after 10 mg/kg oral dose; format: ADME, organism-based; design: dose 10 mg/kg, route oral; details: rat, in vivo; method in brief: as §1
[9] = Half life in rat at 10 mg/kg, po administered as single dose by LC-MS/MS analysis; format: ADME, organism-based; design: dose 10 mg/kg, route oral; details: in vivo; method in brief: as §1
Rattus norvegicus [10] = test: Decrease in bone resorption in ovariectomized rat assessed as decrease in urine deoxypyridinoline level at 0.1 mg/kg, po administered daily measured after 6 weeks; format: functional, organism-based; design: dose 0.1 mg/kg
Method in brief: (§2)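 Adult (>6 months) female rats, housed singly on a casein-based diet, ovariectomized under sterile conditions and anesthesia; 6-14 per group. From 24 h after surgery, daily oral gavage of an aqueous suspension in 0.5% Methocel for 2 or 6 weeks. […] Urine deoxypyridinoline measured as bone-resorption marker.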

Rattus norvegicus [11] = test: Decrease in tail skin temperature rise in morphine-addicted Sprague-Dawley rat hot flush model at 0.3 mg/kg, po administered daily measured for 60 mins after naloxone-induced morphine withdrawal; format: functional, organism-based; design: dose 0.3 mg/kg
Method in brief: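 Ovariectomized adult female Sprague-Dawley rats (3 months), 8-25 per group; oral gavage starting 6 days post-ovariectomy, sesame oil vehicle, suspension. Morphine given sc at 75 and 150 mg on treatment days 3 and 5. On the last day, under ketamine (80 mg/kg, im), tail thermistor; baseline about 20 min, then naloxone 2.0 mg/kg sc and tail skin temperature recorded 60 min. Multiple comparisons at each time point.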

Rattus norvegicus [12] = test: Increase in vaginal fluidity in ovariectomized rat at 0.1 mg/kg, po administered daily measured after 6 weeks by cytology analysis; format: functional, organism-based; design: dose 0.1 mg/kg
Method in brief: (§3)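 Ovariectomized adult female rats dosed daily by oral gavage (0.5% Methocel suspension) for 2 or 6 weeks from 24 h after surgery. Vaginal fluid collected with a cotton swab and its absolute weight determined per animal.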

Rattus norvegicus [13] = test: Effect on bone turnover in ovariectomized rat assessed as prevention of tibial bone density at 1 mg/kg, po administered daily measured after 6 weeks by ex vivo peripheral quantitative computerized tomography; format: functional, organism-based; design: dose 1 mg/kg
Rattus norvegicus [14] = test: Increase in vaginal secretion in ovariectomized rat at 1 mg/kg, po administered daily measured after 2 weeks […]; format: functional, organism-based; design: dose 1 mg/kg; method in brief: as §3
Rattus norvegicus [15] = test: Estrogenic activity in ovariectomized rat assessed as minor increase in uterine epithelial thickness at 1 mg/kg, po administered daily measured after 6 week by immunohistochemical analysis; format: functional, organism-based; design: dose 1 mg/kg
Rattus norvegicus [16] = test: Decrease in bone resorption in ovariectomized rat assessed as decrease in urine deoxypyridinoline level at 1 mg/kg, po administered daily measured after 6 weeks; format: functional, organism-based; design: dose 1 mg/kg; method in brief: as §2
Rattus norvegicus [17] = test: Estrogenic activity in ovariectomized rat assessed as minor increase in uterine epithelial thickness at 1.4 mg/kg, po administered daily measured after 6 week by immunohistochemical analysis; format: functional, organism-based; design: dose 1.4 mg/kg
Rattus norvegicus [18] = test: Decrease in tail skin temperature rise in morphine-addicted Sprague-Dawley rat hot flush model at 1.4 mg/kg, po administered daily measured for 60 mins after naloxone-induced morphine withdrawal; format: functional, organism-based; design: dose 1.4 mg/kg
Method in brief: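 Adult female Sprague-Dawley rats (3 months), 8-25 per group, ovariectomized; oral gavage started 6 days post-surgery; morphine suspension 75 and 150 mg sc on treatment days 3 and 5; last day ketamine 80 mg/kg im, tail thermistor baseline ~20 min, naloxone 2.0 mg/kg sc, tail skin temperature for 60 min; multiple comparisons per time point.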

Rattus norvegicus [19] = test: Decrease in bone resorption in ovariectomized rat assessed as decrease in urine deoxypyridinoline level at 1.4 mg/kg, po administered daily measured after 6 weeks; format: functional, organism-based; design: dose 1.4 mg/kg
Rattus norvegicus [20] = test: Increase in uterine weight in ovariectomized rat osteopenia model at 1 mg/kg, po administered daily measured after 6 weeks; format: functional, organism-based; design: dose 1 mg/kg
Rattus norvegicus [21] = test: Increase in uterine weight in ovariectomized rat osteopenia model at 1.4 mg/kg, po administered daily measured after 6 weeks; format: functional, organism-based; design: dose 1.4 mg/kg

Compound	IC50 (Estrogen receptor beta)	inhibition in vivo at 1 mg/kg (Rattus norvegicus [1])	IC50 (Estrogen receptor [3])	IC50 (Estrogen receptor [4])	further results
CCN(CC)CCOc1ccc([C@@H]2Oc3ccccc3C3=C2c2ccc(O)cc2OCC3)cc1	28 nM	30%	133 nM	9 nM	stimulation at 1 mg/kg (Rattus norvegicus [2]): 100%
Oc1ccc2c(c1)O[C@H](c1ccc(OCCN3CCCCC3)cc1)C1=C2CCOc2ccccc21	200 nM	5%	259 nM	100 nM	Tmax [5]: 4.8 h; AUC [6]: 1130 ng·h/mL; bioavailability [7]: 9%; Cmax [8]: 30 ng/mL; half-life [9]: 5.28 h
C#C[C@]1(O)CC[C@H]2[C@@H]3CCc4cc(O)ccc4[C@H]3CC[C@@]21C					Activity (Rattus norvegicus [10]): Active; Activity (Rattus norvegicus [11]): Active; Activity (Rattus norvegicus [12]): Active
CN(C)CCOc1ccc([C@@H]2Oc3ccccc3C3=C2c2ccc(O)cc2OCC3)cc1	23 nM	18%			stimulation at 1 mg/kg (Rattus norvegicus [2]): 70%
O=C(c1ccc(OCCN2CCCCC2)cc1)c1c(-c2ccc(O)cc2)sc2cc(O)ccc12 [RALOXIFENE]		105%			Activity (Rattus norvegicus [13]): Active; Activity (Rattus norvegicus [14]): inactive; Activity (Rattus norvegicus [15]): Active; Activity (Rattus norvegicus [16]): Active
CC(C)N(CCOc1ccc([C@@H]2Oc3cc(O)ccc3C3=C2c2ccc(O)cc2OCC3)cc1)C(C)C	18.5 nM	30%	35 nM	5.6 nM	stimulation at 1 mg/kg (Rattus norvegicus [2]): 80%
Oc1ccc2c(c1)O[C@H](c1ccc(OCCN3CCSCC3)cc1)C1=C2CCOc2cc(O)ccc21	27 nM	85%	87 nM	1.2 nM	Tmax [5]: 4.8 h; AUC [6]: 1530 ng·h/mL; bioavailability [7]: 9%; Cmax [8]: 89 ng/mL; half-life [9]: 5.28 h
CN(C)CCOc1ccc([C@@H]2Oc3cc(O)ccc3C3=C2c2ccc(O)cc2OCC3)cc1	12 nM	0%	405 nM	11 nM	stimulation at 1 mg/kg (Rattus norvegicus [2]): 100%
CC(C)(C)C(=O)Oc1ccc2c(c1)O[C@H](c1ccc(OCCN3CCCCC3)cc1)C1=C2COc2cc(OC(=O)C(C)(C)C)ccc21					Activity (Rattus norvegicus [17]): Active; Activity (Rattus norvegicus [18]): Active; Activity (Rattus norvegicus [19]): Active; Activity (Rattus norvegicus [20]): inactive; Activity (Rattus norvegicus [21]): Active
O=C1CCC(=O)N1CCCOc1ccc([C@H]2Oc3cc(O)ccc3C3=C2c2ccc(O)cc2OCC3)cc1	12.7 nM	0%	> 10000 nM	2.63 nM	
Oc1ccc2c(c1)O[C@@H](c1ccc(OCCN3CCCC3)cc1)C1=C2CCOc2cc(O)ccc21	8.7 nM	20%	165 nM	2.5 nM	
Oc1ccc2c(c1)OCCC1=C2[C@@H](c2ccc(OCCN3CCCCCC3)cc2)Oc2cc(F)ccc21	66 nM	22%	81 nM	3.3 nM	
Oc1ccc2c(c1)O[C@H](c1cccc(OCCN3CCCCC3)c1)C1=C2CCOc2cc(O)ccc21	380 nM	0%	> 10000 nM	150 nM	
CC/C(=C(\c1ccccc1)c1ccc(OCCN(C)C)cc1)c1ccccc1 [TAMOXIFEN]		0%			stimulation at 1 mg/kg (Rattus norvegicus [2]): 109%
Oc1ccc2c(c1)OC(c1ccc(OCCN3CCCCC3)cc1)C1=C2CCCOc2cc(O)ccc21 (single isomer, unassigned; (+))	77 nM	33%	121 nM	23 nM	
O=C(O)CCOc1ccc([C@H]2Oc3cc(O)ccc3C3=C2c2ccc(O)cc2OCC3)cc1	250 nM	0%	> 10000 nM	120 nM	
CN(C)CCOc1ccc([C@H]2Oc3cc(O)ccc3C3=C2c2ccc(O)cc2OCC3)cc1	23 nM	25%	61 nM	3.3 nM	
Oc1ccc2c(c1)O[C@@H](c1ccc(OCCN3CCCCC3)cc1)C1=C2CCOc2ccccc21	63 nM	12%	25.9 nM	6.3 nM	
Oc1ccc2c(c1)OCCC1=C2[C@H](c2ccc(OCCN3CCCCCC3)cc2)Oc2cc(F)ccc21	31 nM	33%	161 nM	5 nM	
O=C1CCC(=O)N1CCCOc1ccc([C@@H]2Oc3cc(O)ccc3C3=C2c2ccc(O)cc2OCC3)cc1	5.68 nM	0%	> 10000 nM	41 nM	
Oc1ccc2c(c1)O[C@@H](c1ccc(OCCN3CCCCCC3)cc1)C1=C2CCOc2ccccc21	41 nM	7%	144 nM	4 nM	
